These results are taken from publication PMC3573876 (The Journal of antibiotics, 2012).

Data set [1] deals with activated p65 subunits of NF-κB in the nucleus of HeLa cells. The data set can be described thus: ELISA based NF-κB p65 inhibitory assay. It is filed as cell-based, human. The settings on record: for IC50: read-out: NF-κB inhibitory activity IC50 values, p65 binding, HeLa cells, ELISA. Background: ELISA stands for enzyme-linked immunosorbent assay.
A further data set deals with EGFR tyrosine kinase (Homo sapiens, UniProt P00533). The data set can be described thus: EGFR enzymatic assay. It is filed as biochemical. The following applies: read-out: EGFR inhibition IC50; luminescence kinase assay.
EGFR tyrosine kinase, sequence (P00533 25-1210): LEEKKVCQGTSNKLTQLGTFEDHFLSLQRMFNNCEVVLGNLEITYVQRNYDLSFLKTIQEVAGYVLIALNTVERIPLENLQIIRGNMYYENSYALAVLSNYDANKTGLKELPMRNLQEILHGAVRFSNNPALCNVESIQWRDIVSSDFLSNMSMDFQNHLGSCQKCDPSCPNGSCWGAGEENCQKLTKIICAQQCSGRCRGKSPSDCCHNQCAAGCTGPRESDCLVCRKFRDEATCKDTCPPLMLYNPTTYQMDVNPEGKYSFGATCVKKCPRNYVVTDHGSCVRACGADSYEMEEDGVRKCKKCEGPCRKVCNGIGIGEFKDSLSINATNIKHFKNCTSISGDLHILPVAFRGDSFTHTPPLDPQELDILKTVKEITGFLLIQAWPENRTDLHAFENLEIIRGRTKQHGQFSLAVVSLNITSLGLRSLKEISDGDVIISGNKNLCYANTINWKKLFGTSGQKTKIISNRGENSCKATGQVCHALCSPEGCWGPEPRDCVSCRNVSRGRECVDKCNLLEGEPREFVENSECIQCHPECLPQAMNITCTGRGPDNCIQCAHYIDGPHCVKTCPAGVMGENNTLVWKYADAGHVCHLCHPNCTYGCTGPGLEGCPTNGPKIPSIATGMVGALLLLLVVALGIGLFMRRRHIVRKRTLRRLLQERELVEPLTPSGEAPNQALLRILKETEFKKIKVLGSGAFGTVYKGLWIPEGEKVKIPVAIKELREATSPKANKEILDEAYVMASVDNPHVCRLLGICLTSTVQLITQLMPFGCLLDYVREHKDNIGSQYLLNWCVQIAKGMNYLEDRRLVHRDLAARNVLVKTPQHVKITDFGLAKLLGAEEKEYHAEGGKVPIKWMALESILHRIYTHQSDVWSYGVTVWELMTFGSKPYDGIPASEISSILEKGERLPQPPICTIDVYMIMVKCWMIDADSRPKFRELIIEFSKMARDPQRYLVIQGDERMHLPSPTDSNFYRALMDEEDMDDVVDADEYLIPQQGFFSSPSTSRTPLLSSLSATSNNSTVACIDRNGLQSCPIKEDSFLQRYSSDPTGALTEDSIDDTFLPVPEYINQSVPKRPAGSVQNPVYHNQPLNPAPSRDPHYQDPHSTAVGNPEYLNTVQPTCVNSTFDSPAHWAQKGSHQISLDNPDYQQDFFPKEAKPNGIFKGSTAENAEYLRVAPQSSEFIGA
Data set [2] has as its system epidermal growth factor receptor (EGFR). The settings on record: cell-free ELISA assay; cited from earlier work.
In data set [3] the test system is human epidermal growth factor receptor-2 (HER2/ErbB-2). The following applies: cell-free ELISA assay; cited from earlier work.
For data set [4], the system named is vascular endothelial growth factor receptor-1/fms-like tyrosine kinase-1 (VEGFR-1/Flt-1). The following applies: cell-free ELISA assay; cited from earlier work.
Data set [5] in a line: Cytotoxicity assay. It is filed as cell-based. The settings on record: human, MCF-7 breast carcinoma cells. The gist of the method: (§1)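 Cells were exposed continuously to the test compound for 72 h, then stained with sulforhodamine B. IC50 was the concentration that reduced staining by 50% relative to untreated controls. Positive controls were run alongside. MCF-7 came from a cancer-centre stock, NCI-H460 from ATCC, and SF-268 from the NCI Developmental Therapeutics Program.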

Data set [6] can be described thus: Cytotoxicity assay. It is filed as cell-based. The following applies: human, NCI-H460 large cell lung carcinoma cells. In short, it runs like this:
as §1

Data set [7] is described as follows: Cytotoxicity assay. The settings on record: human, SF-268 astrocytoma cells. In kind it is cell-based. In short, it runs like this: as §1
In another data set the test system is A549 (adenocarcinoma). The settings on record: A549 human cell line; cited from earlier work.
In data set [8] the test system is HepG2 (hepatocellular carcinoma). The following applies: HepG2 human cell line; cited from earlier work.
Data set [9] in a line: Cytotoxicity assay. It is filed as cell-based. The settings on record: human.
The nature of data set [10]: Cytotoxicity assay. It is filed as cell-based. The settings on record: human. This is another data set of the same source.

Consider `CN1C(=O)[C@]23SS[C@@]1(C)C(=O)N2[C@H]1Nc2ccccc2[C@@]1([C@@]12c4ccccc4N[C@@H]1N1C(=O)[C@@]4(C)SS[C@]1(C(=O)N4C)[C@H]2O)[C@@H]3O` [Verticillin A (3), verticillin A], for which, in data set [1], the “NF-κB assay activity (in words)” value was “sub-micromolar range” and the IC50 was 100 nM. At EGFR tyrosine kinase, the IC50 was greater than 10000 nM.

For `CN1C(=O)[C@@]23C[C@]4([C@]56C[C@@]78SS[C@@](C)(C(=O)N7[C@H]5Nc5ccccc56)N(C)C8=O)c5ccccc5N[C@@H]4N2C(=O)[C@]1(C)SS3` [11,11′-Dideoxyverticillin], the “Tyrosine kinase inhibitory activity, EGFR” value in [2] is “nM range”. Besides, the “Tyrosine kinase inhibitory activity, HER2/ErbB-2” value in data set [3] is “µM range”. Besides, in data set [4], the “Tyrosine kinase inhibitory activity, VEGFR-1/Flt-1” value is given as “nM range”.

Regarding `CC[C@@]12SS[C@]3(C(=O)N1C)[C@@H](O)[C@]1(C45c6ccccc6N[C@@H]4N4C(=O)[C@@]6(CC)SS[C@@]4(C(=O)N6C)[C@H]5O)c4ccccc4N[C@@H]1N3C2=O` (some centres unmarked) [Verticillin H (1), verticillin H], the IC50 (in [1]; on EGFR tyrosine kinase) was greater than 10000 nM each time.

As to `CC[C@@]1(O)C(=O)OCc2c1cc1n(c2=O)Cc2cc3ccccc3nc2-1` [Camptothecin], the IC50 at 72 h in the data set “Cytotoxicity assay [5]” is 130 nM; in “Cytotoxicity assay [6]” it was 10 nM; in the data set “Cytotoxicity assay [7]” it was 10 nM.

For the compound `CC(O)[C@@]12SS[C@]3(C(=O)N1C)[C@@H](O)[C@]1([C@@]45c6ccccc6N[C@@H]4N4C(=O)[C@]6(C)SS[C@]4(C(=O)N6C)[C@H]5O)c4ccccc4N[C@@H]1N3C2=O` (some centres unmarked) [Sch 52901 (2), Sch 52900], in [1], the “NF-κB assay activity (in words)” value is given as “sub-micromolar range” and the IC50 is 500 nM.

As for `CC[C@@]12SS[C@]3(C(=O)N1C)[C@@H](O)C1(C45c6ccccc6N[C@@H]4N4C(=O)[C@]6([C@@H](C)O)SS[C@]4(C(=O)N6C)[C@H]5O)c4ccccc4N[C@@H]1N3C2=O` (some centres unmarked) [Gliocladicillin C (4), gliocladicillin C], the IC50 (in data set [1]; at EGFR tyrosine kinase) was greater than 10000 nM throughout. The “Cytotoxic activity on A549” value with A549 (adenocarcinoma) is recorded as “high cytotoxic activity”. For the same compound, the “Cytotoxic activity on HepG2” value in data set [8] is “high cytotoxic activity”.

As to Sch 52901 [Sch 52900 (5)], in data set [1], the IC50 is greater than 10000 nM.

For the compound `COC(=O)[C@H]1[C@@H](O)[C@@]2(O)c3c(OC)cc(O[C@@H]4O[C@@H]([C@H](O)CO)CO[C@H]4OC)cc3O[C@@]2(c2ccc(OC)cc2)[C@@H]1c1ccccc1` [Silvestrol], the IC50 in “Cytotoxicity assay [9]” and in “Cytotoxicity assay [10]” was 10 nM each time.

Broadly, the IC50 is the concentration that inhibits the measured activity by half.
